Screening results from PubChem BioAssay.
GalR3 antag: human GalR3 antagonism | 360,000 tested, 0.44% active | HEK293 GalR3-CNG cAMP membrane potential fluorescence; galR3 body fused to GalR1 C-terminus | AID 651719 | O60755 | inhibition, % at 3 µM;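 active means inhibition above the screen-wide average plus 3 SD, cut at about 13% in these data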;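 further: forskolin and galanin both at EC90 stimulate the cells; cAMP rise reported by CNG channel membrane potential dye signal; 0% = forskolin plus galanin with DMSO and 100% = forskolin alone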
Target sequence (O60755 1-299 limits assumed): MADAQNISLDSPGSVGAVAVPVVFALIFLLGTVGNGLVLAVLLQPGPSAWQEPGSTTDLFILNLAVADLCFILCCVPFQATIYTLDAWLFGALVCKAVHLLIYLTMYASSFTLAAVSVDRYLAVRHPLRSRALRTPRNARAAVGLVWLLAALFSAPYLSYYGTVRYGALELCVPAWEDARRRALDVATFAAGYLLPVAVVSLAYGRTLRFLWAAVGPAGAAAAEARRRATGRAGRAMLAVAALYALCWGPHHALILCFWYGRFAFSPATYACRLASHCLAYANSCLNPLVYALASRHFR
Gli-Sufu block: blocks Gli-Sufu signaling in a luciferase reporter; 340,000 tested, 0.74% active; Sufu-KO-LIGHT fibroblasts, Gli luciferase reporter luminescence; AID 588413; inhibition, % at 5 µM;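 active means inhibition above about 55%, limit read from the data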;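 further: 0% = DMSO-treated cells and 100% = wells with medium but no cells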
Jurkat NFkB inh: lowers PMA/ionomycin-induced NF-kB signal in Jurkat cells; PMA/ionomycin-induced NF-kB luciferase reporter, luminescence; 330,000 tested, 0.53% active; inhibition, % at 4 µM; in the data active means inhibition above about 50%
697 NFkB inh: lowers PMA/ionomycin-induced NF-kB signal in 697 B cells. 697 B-cell NF-kB luciferase reporter, 16 h. 330,000 tested, 0.33% active. inhibition, % at 4 µM. AID 435022; in the data active means inhibition above about 35%
NR2E3 ag-1: activates human photoreceptor nuclear receptor NR2E3. Q9Y5X4. GST-NR2E3/biotin-RetCOR TR-FRET, 1536-well. inhibition of corepressor binding, % at 4.78 µM. 320,000 tested, 0.12% active;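 active means percent inhibition above the cutoff of mean plus 3 SD of all tested compounds, set per screening campaign, cut at about 20% in these data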;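 further: 0% = DMSO wells and 100% = biotin wells as full block of FRET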
Target sequence (Q9Y5X4 whole entry, looked up): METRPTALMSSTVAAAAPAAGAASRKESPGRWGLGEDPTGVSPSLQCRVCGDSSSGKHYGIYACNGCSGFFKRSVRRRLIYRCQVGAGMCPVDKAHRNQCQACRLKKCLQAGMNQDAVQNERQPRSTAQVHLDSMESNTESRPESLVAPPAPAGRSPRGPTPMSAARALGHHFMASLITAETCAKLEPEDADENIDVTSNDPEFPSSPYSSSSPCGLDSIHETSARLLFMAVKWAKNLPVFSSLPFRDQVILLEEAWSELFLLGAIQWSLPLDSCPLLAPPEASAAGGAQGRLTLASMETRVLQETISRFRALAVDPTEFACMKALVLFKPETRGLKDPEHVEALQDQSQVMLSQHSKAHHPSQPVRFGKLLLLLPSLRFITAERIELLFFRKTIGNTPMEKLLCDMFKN
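Material – GST-tagged NR2E3 plus biotinylated RetCOR corepressor · Quantity – NR2E3 fusion 1.35 nM · Times – 5 h incubation at 4 °C · Medium – pH 7.5 Tris-based buffer · Technique – TR-FRET, Eu(K)-anti-GST donor, streptavidin-D2 acceptor, ex 340, em 617/671 nm · Benchmarks – high control biotin, low control 0.6% DMSO · Format – 1536-well plates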
NR2E3 ag-2: human photoreceptor-specific nuclear receptor agonism; inhibition of corepressor binding, % at 3.98 µM; CHO-S Gal4-NCOR/VP16-NR2E3 two-hybrid, luciferase; Q9Y5X4; 360,000 tested, 0.35% active; AID 602229;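 active means inhibition above the mean of all tested compounds plus 3 SD, cut at about 70% in these data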;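 further: 0% = DMSO with NR2E3 transfected cells and 100% = cells lacking NR2E3 construct; higher means lower luciferase signal from less NR2E3 corepressor binding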
Gli antag conf: Gli-SUFU antagonism confirmation, single concentration; shares compounds with Gli-Sufu block; Sufu-KO-LIGHT cells, Gli luciferase reporter, luminescence; 2,500 tested, 40% active; inhibition, % at 5 µM;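 active means mean inhibition at 5 µM reaching about 45%, limit read from the data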;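 further: plate controls were DMSO-treated cells for no effect and wells lacking cells for full effect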
SufuKO cytotox: cytotoxic in Gli-SUFU antagonist counter-screen; shares compounds with Gli-Sufu block; Sufu-KO-LIGHT cells cytotoxicity, ATP luminescence; cytotoxicity, % at 5 µM; 2,500 tested, 32% active;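 active means mean cytotoxicity at 5 µM above about 25%, limit read from the data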;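 further: cells exposed to compound overnight for roughly 16 to 18 hours; plate controls were DMSO wells with cells for no effect and medium without cells for full effect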
Wnt3a counter: inhibits Wnt3a reporter, counter-screen for Gli-SUFU antagonists | shares compounds with Gli-Sufu block | Wnt-LIGHT cells, Wnt3a-driven luciferase reporter, luminescence | inhibition, % at 6.25 µM | 2,500 tested, 20% active;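 active means mean inhibition above about 25%, limit read from the data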
Starred values were filed as active, the others as inactive. Hits are enriched below; roughly 1.8% of the tested compounds scored in any of these assays.

Screening CC(C)(C)c1ccc(C(=O)Nc2cccnc2)cc1 returned GalR3 antag -2.3, Gli-Sufu block -60.2, Jurkat NFkB inh -127.0, 697 NFkB inh 7.1, NR2E3 ag-1 0.4 and NR2E3 ag-2 -10.9.
Screening CCCCS(=O)(=O)N1CCN(C(=O)C(=O)c2cccc(C(F)(F)F)c2)CC1 returned GalR3 antag -4.2.
For Cn1ncc2c(Nc3ccc(Cl)c(Cl)c3)ncnc21 the results were GalR3 antag -1.3, Gli-Sufu block 10.3, Jurkat NFkB inh -15.8, 697 NFkB inh -9.5, NR2E3 ag-1 -1.5 and NR2E3 ag-2 -15.5.
For CC1(C)CC(=O)C2=C(C1)OC(c1ccc(O)cc1)C(C#N)=C2N (stereo not drawn) the results were GalR3 antag -2.8, Gli-Sufu block 50.9, Jurkat NFkB inh 1.4, 697 NFkB inh -9.1, NR2E3 ag-1 -1.5, NR2E3 ag-2 -30.0, Gli antag conf 10.6, SufuKO cytotox 2.4 and Wnt3a counter -6.4.
CC(C)(C)OC(=O)N1CCC[C@@H]1C(=O)NCc1ccccc1 was read as GalR3 antag -5.4.
Screening CCc1nc(CN2CCCC(C(=O)c3ccc4c5c(cccc35)CC4)C2)c(C)[nH]1 (stereo not drawn) returned GalR3 antag -7.2, Gli-Sufu block 51.8, Jurkat NFkB inh 7.3, 697 NFkB inh -11.8, NR2E3 ag-1 -4.6, NR2E3 ag-2 16.6, Gli antag conf 15.2, SufuKO cytotox 6.4 and Wnt3a counter -44.0.
`O=C(Cn1nnc(-c2ccccc2)n1)c1ccccc1` gave GalR3 antag -1.4, Gli-Sufu block 56.7*, Jurkat NFkB inh -16.5, 697 NFkB inh -4.8, NR2E3 ag-1 4.1, NR2E3 ag-2 -33.6, Gli antag conf -2.3, SufuKO cytotox 3.6 and Wnt3a counter 5.0.
For CCOC(=O)c1c(NC(=O)C(=O)N/N=C/c2ccccc2O)sc2c1CCCCC2 the results were GalR3 antag 0.7, Gli-Sufu block 69.9*, Jurkat NFkB inh 12.0, 697 NFkB inh -3.3, NR2E3 ag-1 2.8, NR2E3 ag-2 0.5, Gli antag conf 75.3*, SufuKO cytotox 17.1 and Wnt3a counter 20.4.
`COCCCNC(=O)/C(C#N)=C/c1cc(C)[nH]c1C` gave GalR3 antag -1.4, Gli-Sufu block 56.8*, Jurkat NFkB inh 8.2, 697 NFkB inh 3.6, NR2E3 ag-1 5.0, NR2E3 ag-2 0.3, Gli antag conf 17.2, SufuKO cytotox 5.7 and Wnt3a counter -0.9.
For CCc1ccccc1NC(=S)N(CCCN1CCN(C)CC1)Cc1cccs1 the results were GalR3 antag -1.6, Gli-Sufu block 54.1, Jurkat NFkB inh -0.7, 697 NFkB inh -1.1, NR2E3 ag-1 0.0, NR2E3 ag-2 -28.7, Gli antag conf 16.9, SufuKO cytotox 3.7 and Wnt3a counter 13.7.
Screening CCC1(C)Cc2ccccc2-c2c1c(=O)n(Cc1ccccc1)c1nnnn21 (stereo not drawn) returned GalR3 antag 4.5, Gli-Sufu block 75.0*, Jurkat NFkB inh -7.4, 697 NFkB inh -34.1, NR2E3 ag-1 -0.2, NR2E3 ag-2 -9.4, Gli antag conf 27.6, SufuKO cytotox 3.2 and Wnt3a counter -1.2.
O=C(NCc1ccc2c(c1)OCO2)c1nc(Cn2cc([N+](=O)[O-])cn2)no1 was read as GalR3 antag -8.4, Gli-Sufu block 53.7, Jurkat NFkB inh 7.8, 697 NFkB inh 9.5, NR2E3 ag-1 -9.1, NR2E3 ag-2 -11.3, Gli antag conf 11.2, SufuKO cytotox -10.1 and Wnt3a counter -2.6.
Screening N#CC1C=Cc2c(ccc3ccccc23)N1C(=O)c1ccccc1 (stereo not drawn) returned GalR3 antag 8.2, Gli-Sufu block 51.0, NR2E3 ag-2 -42.5, Gli antag conf 61.0*, SufuKO cytotox 57.3* and Wnt3a counter 6.6.
For COc1ccc(C2C(C#N)=C(N)Oc3cc(O)ccc32)cc1OC (stereo not drawn) the results were GalR3 antag -1.4, Gli-Sufu block 3.4, Jurkat NFkB inh 0.9, 697 NFkB inh -21.9, NR2E3 ag-1 0.1 and NR2E3 ag-2 -19.1.
Screening CC1=C(C(=O)OC(C)C)C(c2coc3ccccc3c2=O)C2=C(CCCC2=O)N1 (stereo not drawn) returned GalR3 antag -2.6, Gli-Sufu block 8.4, Jurkat NFkB inh -7.4, 697 NFkB inh -5.5, NR2E3 ag-1 2.5 and NR2E3 ag-2 -10.1.
Screening CCOc1cc(/C=C(\C#N)c2nc3ccccc3[nH]2)ccc1OC(C)C(=O)O (stereo not drawn) returned GalR3 antag -4.1, Gli-Sufu block 3.2, Jurkat NFkB inh -0.3, 697 NFkB inh 17.9, NR2E3 ag-1 -3.5 and NR2E3 ag-2 -76.8.
`CCOC(=O)[C@H]1[C@H]2COc3ccc(OC)cc3[C@@H]2N2C(=O)c3cc(OC)c(OC)cc3NC(=O)[C@@]12C` gave GalR3 antag -6.3, Gli-Sufu block 98.8*, Jurkat NFkB inh 6.7, 697 NFkB inh -6.3, NR2E3 ag-1 -1.1, NR2E3 ag-2 -11.2, Gli antag conf 17.7, SufuKO cytotox -9.4 and Wnt3a counter 13.2.
Cc1nc2cccc(C)n2c(=O)c1Cl was read as GalR3 antag -4.4, Gli-Sufu block 55.7*, Jurkat NFkB inh 2.9, 697 NFkB inh 26.3, NR2E3 ag-1 3.0, NR2E3 ag-2 -2.1, Gli antag conf 10.0, SufuKO cytotox 15.6 and Wnt3a counter 7.2.
`Cc1cccc(NS(=O)(=O)c2ccc(NC(=O)CN(c3cc([N+](=O)[O-])ccc3C)S(C)(=O)=O)cc2)c1` gave GalR3 antag -1.1, Gli-Sufu block 19.6, Jurkat NFkB inh 18.8, 697 NFkB inh -27.3, NR2E3 ag-1 -2.6 and NR2E3 ag-2 22.2.
For CC1CN(CCC(=O)Nc2ccccc2F)CC(C)O1 (stereo not drawn) the results were GalR3 antag -6.2, Gli-Sufu block 6.0, Jurkat NFkB inh -10.0, 697 NFkB inh -12.0, NR2E3 ag-1 -1.6 and NR2E3 ag-2 -14.2.
For O=C(CC(c1ccccc1)c1cc(Br)ccc1O)NCCCN1CCOCC1 (stereo not drawn) the results were GalR3 antag -10.3, Gli-Sufu block 52.1, Jurkat NFkB inh -2.9, 697 NFkB inh -11.1, NR2E3 ag-1 -4.2, NR2E3 ag-2 -2.9, Gli antag conf 19.3, SufuKO cytotox 3.3 and Wnt3a counter -29.6.
`COCCN(Cc1cc2c(C)cc(C)cc2nc1Cl)C(=O)c1ccccc1F` gave GalR3 antag -1.6, Gli-Sufu block 57.9*, Jurkat NFkB inh -0.4, 697 NFkB inh -14.0, NR2E3 ag-1 -4.3, NR2E3 ag-2 -1.9, Gli antag conf 25.8, SufuKO cytotox 15.3 and Wnt3a counter -26.5.
COc1ccc(-c2nn(-c3ccccc3)cc2C=O)cc1[N+](=O)[O-] was read as GalR3 antag -10.1, Gli-Sufu block 55.3*, Jurkat NFkB inh -14.2, 697 NFkB inh 22.3, NR2E3 ag-1 2.5, NR2E3 ag-2 -4.4, Gli antag conf 14.2, SufuKO cytotox 32.9* and Wnt3a counter 8.6.
Screening COC(=O)c1c(NC(=O)c2ccco2)sc(C(=O)N2CCCC2)c1C returned GalR3 antag -0.9, Gli-Sufu block 3.0, Jurkat NFkB inh -12.2, 697 NFkB inh 7.3, NR2E3 ag-1 0.0 and NR2E3 ag-2 -5.7.
Screening c1ccc(Cc2cnc(N3CCN(Cc4ccc5c(c4)OCCO5)CC3)nc2)cc1 returned GalR3 antag -6.0.
